Calls of active or inactive are those of the source. The rule behind the calls is not given here.

The target of series [1] is T1, D(4) dopamine receptor (Homo sapiens) (UniProt P21917).
T1 sequence (whole entry): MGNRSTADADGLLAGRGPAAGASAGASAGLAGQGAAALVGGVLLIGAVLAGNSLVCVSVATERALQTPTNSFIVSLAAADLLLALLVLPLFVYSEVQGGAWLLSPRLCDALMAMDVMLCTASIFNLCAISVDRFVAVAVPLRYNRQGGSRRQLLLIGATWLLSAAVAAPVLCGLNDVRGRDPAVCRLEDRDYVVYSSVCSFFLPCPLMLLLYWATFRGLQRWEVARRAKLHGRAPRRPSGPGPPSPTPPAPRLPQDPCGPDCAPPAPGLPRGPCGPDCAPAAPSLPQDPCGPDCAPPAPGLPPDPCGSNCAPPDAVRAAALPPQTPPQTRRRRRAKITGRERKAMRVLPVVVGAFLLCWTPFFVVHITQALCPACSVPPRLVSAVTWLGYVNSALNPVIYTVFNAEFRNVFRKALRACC
Description: Activity at human D4.4 receptor in HEK293 cells co-expressing Galphaqo5 by FLIPR. Format: functional, cell-based.

The target in series [2] is T2, D(4) dopamine receptor (Homo sapiens, UniProt P21917).
T2 sequence (P21917 whole entry): T1 sequence (whole entry)
As to the kind of experiment: Displacement of [3H]A369508 from human D4 receptor expressed in HEK293 cell membrane. It counts as cell membranes.

Series [3] deals with Rattus norvegicus. As to the kind of experiment: Proerectile activity in rat measured as incidence of penile erection at 0.1 umol/kg, sc. Format: functional. An outline of the steps: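 Conscious male rats were given a single subcutaneous injection and observed for penile erections over the following 60 min. The read-out was the incidence of erections, expressed as % of animals ± SEM (n = 12–32 animals per group), with significance tested against controls. The value is the maximal incidence at the maximally effective dose.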

Series [4] concerns the target T2, D(4) dopamine receptor. Description: (§1) Agonist activity at human D4.4 receptor in HEK293 cells coexpressing G-alpha-qo5 by FLIPR. Format: functional, cell-based.
The nature of series [5]: Bioavailability in Sprague-Dawley rat at 1 mg/kg, po. To be noted: in vivo. It counts as ADME, organism-based. An outline of the steps:
(§2)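 Single 1 mg/kg dose given iv, sc or orally to Sprague-Dawley rats, dogs and monkeys; plasma concentrations followed over time (mean ± SEM, n = 3). Cmax, AUC, half-life, clearance and bioavailability calculated from the curves.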

The nature of series [6]: Bioavailability in Sprague-Dawley rat at 1 mg/kg, sc. Format: ADME, organism-based. To be noted: in vivo. A digest of the protocol:
as §2

The nature of series [7]: Half life in Sprague-Dawley rat at 1 mg/kg, sc. To be noted: in vivo. It counts as ADME, organism-based. Details: dose 1 mg/kg, route subcutaneous. An outline of the steps:
as §2

Series [8] deals with T1, D(4) dopamine receptor (Homo sapiens). Description: Agonist activity at human D4.4 receptor in HEK293 cells coexpressing G-alpha-qo5 by FLIPR with relative to dopamine upto 10 uM. It counts as functional, cell-based.
In series [9] the test system is Rattus norvegicus. Description: Blockade of ABT-670-induced erctogenic activity in rat at 1 umol/kg, ip. Format: functional, organism-based.
Series [10] deals with T3, D(2) dopamine receptor (Homo sapiens, UniProt P14416). Description: Binding affinity to human D2S receptor.
Series [11] concerns the target D(3) dopamine receptor (Homo sapiens) (UniProt P35462). As to the kind of experiment: Agonist activity at human D3 receptor in HEK293 cells coexpressing G-alpha-qo5 by FLIPR upto 10 uM. Format: functional, cell-based.
Series [12] is filed under the species Mustela putorius furo. Description: Induction of emesis in ferret. Format: functional, organism-based.
Series [13] is filed under the species Mustela putorius furo. As to the kind of experiment: Induction of nausea in ferret. It counts as functional, organism-based.
Series [14] in a line: Agonist activity at ferret D4 receptor in HEK293 cells coexpressing G-alpha-qo5 by FLIPR. It counts as functional, cell-based, Mustela putorius furo. To be noted: Mustela putorius. An outline of the steps:
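HEK cells cotransfected with ferret D4 receptor and chimeric G protein Gqo5, with receptor activation read as a calcium flux signal on FLIPR. EC50 is the concentration giving half-maximal activation.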

Series [15] addresses T4, D(4) dopamine receptor (Rattus norvegicus, UniProt P30729).
T4 sequence (P30729 whole entry): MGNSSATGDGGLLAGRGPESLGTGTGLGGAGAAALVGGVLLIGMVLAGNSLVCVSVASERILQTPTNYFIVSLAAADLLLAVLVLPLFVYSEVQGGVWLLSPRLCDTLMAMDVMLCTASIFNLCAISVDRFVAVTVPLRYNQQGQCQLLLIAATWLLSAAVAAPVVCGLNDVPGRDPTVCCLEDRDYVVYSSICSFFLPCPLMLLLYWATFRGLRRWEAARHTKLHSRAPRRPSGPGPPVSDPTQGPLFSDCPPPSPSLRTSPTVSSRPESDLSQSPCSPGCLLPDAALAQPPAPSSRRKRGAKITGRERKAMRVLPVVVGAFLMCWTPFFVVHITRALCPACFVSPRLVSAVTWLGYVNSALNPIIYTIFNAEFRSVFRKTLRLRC
As to the kind of experiment: Agonist activity at rat D4 receptor in HEK293 cells coexpressing G-alpha-qo5 by FLIPR. It counts as functional, cell-based.

Series [16] in a line: Agonist activity at ferret D4 receptor in HEK293 cells coexpressing G-alpha-qo5 by FLIPR relative to dopamine. It counts as functional, Mustela putorius furo.
For series [17], the target named is T5, D(4) dopamine receptor (Rattus norvegicus) (UniProt P30729).
T5 sequence (whole entry): T4 sequence (P30729 whole entry)
As to the kind of experiment: Agonist activity at rat D4 receptor in HEK293 cells co-expressing Galphaqo5 by FLIPR relative to dopamine. It counts as functional, cell-based.

For series [18], the target named is T3, D(2) dopamine receptor. Description: Agonist activity at human D2 receptor in HEK293 cells coexpressing G-alpha-qo5 by FLIPR relative to dopamine upto 10 uM. Format: functional, cell-based. A digest of the protocol:
(§3)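 Ca2+ flux by FLIPR in HEK cells cotransfected with the D2 receptor (human, ferret or rat) plus chimeric G protein Gqo5.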

Series [19] deals with D(2) dopamine receptor (Rattus norvegicus) (UniProt P61169). As to the kind of experiment: Agonist activity at rat D2 receptor in HEK293 cells coexpressing G-alpha-qo5 by FLIPR relative to dopamine upto 10 uM. Format: functional, cell-based. An outline of the steps:
as §3

For series [20], the target named is T3, D(2) dopamine receptor. As to the kind of experiment: Displacement of [125I]7-OH-PIPAT from human D2L receptor expressed in HEK293 cell membrane. It counts as cell membranes.
Series [21] deals with D(2) dopamine receptor (Mustela putorius furo). As to the kind of experiment: Agonist activity at ferret D2 receptor in HEK293 cells coexpressing Galphaqo5 by FLIPR relative to dopamine upto 10 uM.
For series [22], the target named is T1, D(4) dopamine receptor (Homo sapiens). The series is described as §1. Format: functional, cell-based.
Series [23] shares this target. As to the kind of experiment: Agonist activity at human D4.4 receptor in HEK293 cells coexpressing G-alpha-qo5 by FLIPR upto 10 uM. It counts as functional, cell-based.
The subject of series [24] is Rattus norvegicus. Description: Blockade of ABT-670-induced erctogenic activity in rat at 10 umol/kg, ip. Format: functional, organism-based.

T3 sequence (P14416 whole entry): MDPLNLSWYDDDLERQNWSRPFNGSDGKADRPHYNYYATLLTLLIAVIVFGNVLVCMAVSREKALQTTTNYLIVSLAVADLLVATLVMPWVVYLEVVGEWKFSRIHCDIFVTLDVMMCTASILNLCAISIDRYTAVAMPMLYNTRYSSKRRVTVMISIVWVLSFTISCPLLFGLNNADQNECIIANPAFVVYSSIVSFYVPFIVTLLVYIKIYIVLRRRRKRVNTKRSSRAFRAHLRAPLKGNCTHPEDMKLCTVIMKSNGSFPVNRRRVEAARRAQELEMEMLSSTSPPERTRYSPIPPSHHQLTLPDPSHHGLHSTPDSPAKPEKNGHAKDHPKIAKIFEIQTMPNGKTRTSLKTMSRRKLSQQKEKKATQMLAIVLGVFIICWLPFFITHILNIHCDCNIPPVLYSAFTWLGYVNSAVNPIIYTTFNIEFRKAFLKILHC
Chain of D(2) dopamine receptor (Rattus norvegicus) (P61169 whole entry): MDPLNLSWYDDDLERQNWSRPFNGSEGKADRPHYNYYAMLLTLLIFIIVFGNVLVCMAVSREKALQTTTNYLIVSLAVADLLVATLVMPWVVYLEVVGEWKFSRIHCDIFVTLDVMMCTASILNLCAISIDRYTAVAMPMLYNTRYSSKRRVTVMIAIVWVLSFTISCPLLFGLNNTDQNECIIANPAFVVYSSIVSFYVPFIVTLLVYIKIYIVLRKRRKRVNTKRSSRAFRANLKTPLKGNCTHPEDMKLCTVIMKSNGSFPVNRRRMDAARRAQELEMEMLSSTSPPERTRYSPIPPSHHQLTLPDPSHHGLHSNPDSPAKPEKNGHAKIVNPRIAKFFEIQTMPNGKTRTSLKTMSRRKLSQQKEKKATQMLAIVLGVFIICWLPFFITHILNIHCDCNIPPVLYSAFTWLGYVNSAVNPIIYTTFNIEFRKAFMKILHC
Chain of D(3) dopamine receptor (Homo sapiens) (P35462 whole entry): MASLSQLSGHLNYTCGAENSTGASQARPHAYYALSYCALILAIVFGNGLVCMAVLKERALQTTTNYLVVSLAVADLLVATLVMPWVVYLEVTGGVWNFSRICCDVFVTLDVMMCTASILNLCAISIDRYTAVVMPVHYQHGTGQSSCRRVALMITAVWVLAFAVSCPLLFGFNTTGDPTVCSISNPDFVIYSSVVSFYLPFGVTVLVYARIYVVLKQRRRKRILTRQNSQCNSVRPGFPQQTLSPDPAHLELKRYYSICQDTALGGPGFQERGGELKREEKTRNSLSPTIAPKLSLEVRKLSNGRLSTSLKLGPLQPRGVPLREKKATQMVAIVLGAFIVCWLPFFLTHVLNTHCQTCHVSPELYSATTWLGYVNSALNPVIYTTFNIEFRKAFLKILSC

For `Cc1cccc(NC(=O)CN2CCC(c3ccccn3)CC2)c1`, the values for the Activity entry in [1] (filed as agonist) and in [3] were “Agonist” and 75%, respectively. In series [2], this compound showed a Ki of 8 nM. In series [4], this compound yielded an EC50 of 14 nM. Besides, the figures for the bioavailability in [5] and in series [6] were 0% and 57%, respectively. The compound further gave a half-life in series [7] of 42 min.

For `O=C(NCN1CCC(c2cccc[n+]2[O-])CC1)c1cccs1`, the outcome in series [8] was inactive.

In the case of `O=C(CCCN1CCC(O)(c2ccc(Cl)cc2)CC1)c1ccc(F)cc1`, the outcome in series [9] was Active.

Consider `Oc1ccc(N2CCN(Cc3nc4ccccc4[nH]3)CC2)nc1`, for which the figures for the Ki in series [10], in series [20] and in series [2] were more than 10 µM, more than 10000 nM and 17 nM, respectively. For the same compound, the result in [11], in series [12], in series [13], in series [18], in [19] and in [21] was inactive. For the same compound, the EC50 is 5 nM in series [14], 13.7 nM in series [15] and 2.4 nM in series [4]. For the same compound, the Efficacy was 48% in [16] and 66% in series [17]. The Activity entry is “Partial agonist” in series [1] (filed as partial agonist) and 60% in series [3].

In turn, `Cc1cccc(C(=O)NCN2CCC(c3ccccc3)CC2)c1` gave a Ki in series [20] of 235 nM. Besides, in series [22], the Efficacy is 17%. Moreover, in series [23], the result was inactive.

For `O=c1[nH]c2ccccc2n1CCCN1CCC(n2c(=O)[nH]c3cc(Cl)ccc32)CC1`, the result in series [24] was inactive.

For the origin of these results see ChEMBL document CHEMBL1137302 (J Med Chem, 2006).
